Experimental data from ChEMBL document CHEMBL4376812 (J Med Chem, 2019).
Calls of active or inactive are those of the source. The rule behind the calls is not given here.

Columns and labels:
JAK1/TYK2 = JAK1/TYK2 (Homo sapiens, UniProt P23458+P29597); assay: Inhibition of JAK1/TYK2 in human Kit225 T cells assessed as inhibition of STAT phosphorylation by luciferase reporter assay; format: cell-based
Procedure, shortened: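 T-cells carrying a stably integrated STAT-dependent luciferase reporter were stimulated with IFNα or IL-23 to measure TYK2/JAK1-dependent signalling. Dose–response curves gave IC50.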

[1] = biological target: Non-receptor tyrosine-protein kinase TYK2 (Homo sapiens, UniProt P29597); assay: Inhibition of TYK2 in human whole blood assessed as decrease in IFNalpha-induced STAT5 phosphorylation preincubated for 1 hr followed by stimulation with IFN-alpha for 15 mins by fluorescence analysis; format: tissue-based
Procedure, shortened: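 Human whole blood stimulated with IFNα; STAT5 phosphorylation was read in cells by staining and flow cytometry. IC50 from dose–response; mean of at least three experiments.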

[2] = Metabolic stability in mouse liver microsomes assessed as compound remaining incubated for 10 mins; format: ADME, Microsome; conditions: read-out: Stability
Procedure, shortened: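 Mouse liver microsomal stability, reported as percent of parent remaining after a 10 min incubation. Values are means of at least three experiments unless otherwise noted.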

[3] = biological target: Non-receptor tyrosine-protein kinase TYK2 (Mus musculus, UniProt Q9R117); assay: Inhibition of TYK2 in mouse whole blood assessed as decrease in IFNalpha-induced STAT1 phosphorylation preincubated for 1 hr followed by stimulation with IFN-alpha for 15 mins by fluorescence analysis; format: tissue-based
Procedure, shortened: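 Mouse whole blood stimulated with IFNα; STAT1 phosphorylation was measured by cellular staining and flow cytometry. Read as IC50.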

[4] = Permeability coefficient, Kp across apical to basolateral side in human Caco2 cells; format: ADME, cell-based; conditions: Caco-2, read-out: permeability
Procedure, shortened: (§1)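 Caco-2 monolayer permeability measured in both directions, apical-to-basal and basal-to-apical, reported as Pc in nm/s. An efflux ratio was calculated from the two directions.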

[5] = Permeability coefficient, Kp across basolateral to apical side in human Caco2 cells; format: ADME, cell-based; conditions: Caco-2, read-out: permeability; procedure, shortened: as §1
Mus musculus [6] = assay: Protection against IL23-induced acanthosis C57BL/6 mouse assessed as inhibition in IL-21 mRNA expression in ear skin compound dosed orally via gavage bid for 9 days with first dose given prior to first IL23 challenge and twice a day thereafter by qRT-PCR analysis; format: functional, organism-based; conditions: tested as the 2H-labelled form
Procedure, shortened: (§2)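 IL-23 was injected intradermally and repeatedly into mouse ears to induce psoriasis-like acanthosis. Compound was given orally twice daily for 9 days in EtOH:TPGS:PEG300 (5:5:90), at 7.5, 15 and 30 mg/kg. Skin biopsies were analysed for cytokine transcripts (IL-17A, IL-21, IL-12/IL-23 subunits) by quantitative PCR. Eight mice per group.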

Mus musculus [7] = assay: Protection against IL23-induced acanthosis C57BL/6 mouse assessed as inhibition in IL-23 mRNA expression in ear skin compound dosed orally via gavage bid for 9 days with first dose given prior to first IL23 challenge and twice a day thereafter by qRT-PCR analysis; format: functional, organism-based; conditions: tested as the 2H-labelled form; procedure, shortened: as §2
Mus musculus [8] = assay: Protection against IL23-induced acanthosis C57BL/6 mouse assessed as reduction in ear swelling at 15 mg/kg, po via gavage bid for 9 days with first dose given prior to first IL23 challenge and twice a day thereafter by caliper method; format: functional, organism-based; conditions: tested as the 2H-labelled form
Mus musculus [9] = assay: Protection against IL23-induced acanthosis C57BL/6 mouse assessed as reduction in ear swelling at 30 mg/kg, po via gavage bid for 9 days with first dose given prior to first IL23 challenge and twice a day thereafter by caliper method; format: functional, organism-based; conditions: tested as the 2H-labelled form
Mus musculus [10] = assay: Protection against IL23-induced acanthosis C57BL/6 mouse assessed as inhibition of inflammatory cellular infiltration compound dosed orally via gavage bid for 9 days with first dose given prior to first IL23 challenge and twice a day thereafter by H and E staining based analysis; format: functional, organism-based; conditions: tested as the 2H-labelled form
Procedure, shortened: (§3)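 IL-23 was injected intradermally into mouse ears repeatedly to drive acanthosis. Test agent was given orally twice daily for 9 days at 7.5, 15 or 30 mg/kg in EtOH:TPGS:PEG300 (5:5:90), with an anti-IL-23 adnectin as positive control. Epidermal hyperplasia and cellular infiltration were scored histologically. Eight mice per group; means ± SEM; one-way ANOVA.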

Mus musculus [11] = assay: Protection against IL23-induced acanthosis C57BL/6 mouse assessed as inhibition in IL-17A mRNA expression in ear skin compound dosed orally via gavage bid for 9 days with first dose given prior to first IL23 challenge and twice a day thereafter by qRT-PCR analysis; format: functional, organism-based; conditions: tested as the 2H-labelled form
Procedure, shortened: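 Mice given repeated intradermal IL-23 injections into the ears to induce acanthosis. Oral dosing twice daily for 9 days at 7.5, 15 or 30 mg/kg in 5:5:90 EtOH:TPGS:PEG300 vehicle; anti-IL-23 adnectin served as positive control. Skin biopsies analysed by quantitative PCR for IL-17A expression. Eight mice per group; means ± SEM; one-way ANOVA.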

Mus musculus [12] = assay: Protection against IL23-induced acanthosis C57BL/6 mouse assessed as inhibition in epidermal hyperplasia compound dosed orally via gavage bid for 9 days with first dose given prior to first IL23 challenge and twice a day thereafter by H and E staining based analysis; format: functional, organism-based; conditions: tested as the 2H-labelled form
Procedure, shortened: (§4)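 IL-23 was injected intradermally and repeatedly into mouse ears. Compound was dosed orally twice daily for 9 days in EtOH:TPGS:PEG300 (5:5:90), at 7.5, 15 or 30 mg/kg. Histological scoring covered epidermal hyperplasia and inflammatory infiltration. Eight mice per group; means ± SEM; one-way ANOVA.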

Mus musculus [13] = assay: Protection against IL23-induced acanthosis C57BL/6 mouse assessed as inhibition in epidermal hyperplasia at 30 mg/kg, po via gavage bid for 9 days with first dose given prior to first IL23 challenge and twice a day thereafter by H and E staining based analysis; format: functional, organism-based; conditions: tested as the 2H-labelled form; procedure, shortened: as §4
Mus musculus [14] = assay: Protection against IL23-induced acanthosis C57BL/6 mouse assessed as inhibition of inflammatory cellular infiltration at 30 mg/kg, po via gavage bid for 9 days with first dose given prior to first IL23 challenge and twice a day thereafter by H and E staining based analysis; format: functional, organism-based; conditions: tested as the 2H-labelled form; procedure, shortened: as §3
Mus musculus [15] = assay: Protection against IL23-induced acanthosis C57BL/6 mouse assessed as inhibition in IL-12 mRNA expression in ear skin compound dosed orally via gavage bid for 9 days with first dose given prior to first IL23 challenge and twice a day thereafter by qRT-PCR analysis; format: functional, organism-based; conditions: tested as the 2H-labelled form; procedure, shortened: as §2
Mus musculus [16] = assay: Protection against IL23-induced acanthosis in C57BL/6 mouse assessed as reduction in ear swelling compound dosed orally via gavage bid for 9 days with first dose given prior to first IL23 challenge and twice a day thereafter by caliper method; format: functional, organism-based; conditions: tested as the 2H-labelled form
Homo sapiens [17] = species: Homo sapiens; assay: Selectivity ratio of IC50 for JAK1/JAK3 in human PBMC assessed as decrease in IL2-induced STAT5 phosphorylation in CD3+ T cells to IC50 for TYK2 JH2 domain in human PBMC assessed as decrease in IFNalpha-induced STAT5 phosphorylation; format: cell-based; conditions: tested as the 2H-labelled form
Procedure, shortened: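 Human PBMC were stimulated with IL-2 (JAK1/JAK3) or IFNα (TYK2), and STAT5 phosphorylation in CD3⁺ T-cells was the end point. The ratio is IL-2 IC50 over IFNα IC50, with means from at least three separate experiments.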

Homo sapiens [18] = species: Homo sapiens; assay: Selectivity ratio of IC50 for c-kit (unknown origin) to IC50 for His-tagged recombinant human TYK2 pseudokinase JH2 domain (575-869 residues) incubated for 1 hr by HTRF assay; conditions: tested as the 2H-labelled form
Homo sapiens [19] = species: Homo sapiens; assay: Selectivity ratio of IC50 for JAK2 in GM-CSF-stimulated human TF-1 cells to IC50 for TYK2 JH2 domain in human PBMC assessed as decrease in IFNalpha-induced STAT5 phosphorylation; conditions: tested as the 2H-labelled form
[20] = Metabolic stability in mouse liver microsomes assessed as half life; format: ADME, Microsome
Procedure, shortened: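 Liver microsomes from human, rat, mouse, dog, cynomolgus monkey and rabbit were incubated with compound. Stability is reported as half-life (T1/2, min). Values are means of at least three separate experiments.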

JAK1/TYK2, sequence (P23458 whole entry): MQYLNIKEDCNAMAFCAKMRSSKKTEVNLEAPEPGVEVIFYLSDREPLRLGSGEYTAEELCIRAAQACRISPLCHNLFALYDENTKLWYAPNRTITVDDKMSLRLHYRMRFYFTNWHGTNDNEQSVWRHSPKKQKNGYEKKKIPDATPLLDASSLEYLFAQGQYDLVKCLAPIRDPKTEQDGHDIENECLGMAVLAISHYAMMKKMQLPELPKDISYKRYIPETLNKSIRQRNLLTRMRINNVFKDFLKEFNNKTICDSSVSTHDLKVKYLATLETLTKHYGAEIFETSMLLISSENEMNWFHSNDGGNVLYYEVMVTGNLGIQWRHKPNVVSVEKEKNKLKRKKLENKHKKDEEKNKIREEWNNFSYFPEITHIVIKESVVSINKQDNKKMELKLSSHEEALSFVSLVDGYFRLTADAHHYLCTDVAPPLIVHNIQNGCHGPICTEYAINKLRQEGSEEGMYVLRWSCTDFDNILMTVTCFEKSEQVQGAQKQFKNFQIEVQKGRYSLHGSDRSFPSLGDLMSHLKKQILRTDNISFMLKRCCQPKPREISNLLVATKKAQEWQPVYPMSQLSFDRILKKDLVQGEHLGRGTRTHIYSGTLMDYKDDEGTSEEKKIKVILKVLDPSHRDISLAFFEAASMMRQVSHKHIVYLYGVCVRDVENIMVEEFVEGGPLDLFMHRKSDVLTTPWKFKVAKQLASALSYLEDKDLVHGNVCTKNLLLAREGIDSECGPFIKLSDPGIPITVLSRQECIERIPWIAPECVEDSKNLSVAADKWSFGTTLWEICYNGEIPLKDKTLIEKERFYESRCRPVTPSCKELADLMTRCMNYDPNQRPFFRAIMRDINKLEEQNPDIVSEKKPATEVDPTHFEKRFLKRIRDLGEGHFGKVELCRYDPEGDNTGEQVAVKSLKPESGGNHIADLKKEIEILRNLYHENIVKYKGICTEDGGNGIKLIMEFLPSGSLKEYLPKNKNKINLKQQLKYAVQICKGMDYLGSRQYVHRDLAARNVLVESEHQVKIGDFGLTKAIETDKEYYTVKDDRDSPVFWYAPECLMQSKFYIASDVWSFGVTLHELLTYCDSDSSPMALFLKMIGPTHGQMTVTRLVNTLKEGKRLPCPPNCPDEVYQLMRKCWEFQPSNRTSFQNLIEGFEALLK
JAK1/TYK2, sequence (P29597 whole entry): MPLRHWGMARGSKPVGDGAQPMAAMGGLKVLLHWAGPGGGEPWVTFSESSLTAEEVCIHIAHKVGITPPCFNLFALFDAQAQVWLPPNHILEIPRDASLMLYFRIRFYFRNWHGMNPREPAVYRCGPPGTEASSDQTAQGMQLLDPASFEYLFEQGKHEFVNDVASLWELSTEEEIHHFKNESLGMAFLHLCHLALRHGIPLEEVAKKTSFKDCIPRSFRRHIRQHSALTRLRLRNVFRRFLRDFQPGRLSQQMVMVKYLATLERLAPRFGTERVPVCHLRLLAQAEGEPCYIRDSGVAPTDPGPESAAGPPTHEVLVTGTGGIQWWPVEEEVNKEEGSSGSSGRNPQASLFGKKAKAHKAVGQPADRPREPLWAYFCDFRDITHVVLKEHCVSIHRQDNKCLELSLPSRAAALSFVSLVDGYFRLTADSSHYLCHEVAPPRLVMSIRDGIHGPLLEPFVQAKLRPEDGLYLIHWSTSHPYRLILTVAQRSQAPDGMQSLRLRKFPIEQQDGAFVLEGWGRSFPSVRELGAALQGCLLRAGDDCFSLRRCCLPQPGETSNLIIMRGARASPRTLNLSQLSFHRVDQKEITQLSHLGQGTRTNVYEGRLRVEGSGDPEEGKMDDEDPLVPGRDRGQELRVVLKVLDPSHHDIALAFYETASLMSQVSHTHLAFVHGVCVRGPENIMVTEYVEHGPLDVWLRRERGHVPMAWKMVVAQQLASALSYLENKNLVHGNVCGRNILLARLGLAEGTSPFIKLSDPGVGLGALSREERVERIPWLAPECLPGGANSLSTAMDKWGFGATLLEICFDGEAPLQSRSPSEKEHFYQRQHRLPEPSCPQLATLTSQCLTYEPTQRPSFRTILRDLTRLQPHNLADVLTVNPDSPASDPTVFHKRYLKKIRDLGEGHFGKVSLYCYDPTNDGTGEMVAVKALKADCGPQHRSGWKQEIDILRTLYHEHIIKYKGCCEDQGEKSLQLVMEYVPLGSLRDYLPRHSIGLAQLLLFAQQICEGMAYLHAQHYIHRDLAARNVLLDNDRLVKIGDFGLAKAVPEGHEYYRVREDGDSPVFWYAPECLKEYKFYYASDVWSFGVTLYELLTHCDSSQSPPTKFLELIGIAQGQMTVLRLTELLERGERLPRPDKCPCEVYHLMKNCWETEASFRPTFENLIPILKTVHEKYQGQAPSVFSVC
Non-receptor tyrosine-protein kinase TYK2 (Mus musculus, UniProt Q9R117), sequence (Q9R117 whole entry): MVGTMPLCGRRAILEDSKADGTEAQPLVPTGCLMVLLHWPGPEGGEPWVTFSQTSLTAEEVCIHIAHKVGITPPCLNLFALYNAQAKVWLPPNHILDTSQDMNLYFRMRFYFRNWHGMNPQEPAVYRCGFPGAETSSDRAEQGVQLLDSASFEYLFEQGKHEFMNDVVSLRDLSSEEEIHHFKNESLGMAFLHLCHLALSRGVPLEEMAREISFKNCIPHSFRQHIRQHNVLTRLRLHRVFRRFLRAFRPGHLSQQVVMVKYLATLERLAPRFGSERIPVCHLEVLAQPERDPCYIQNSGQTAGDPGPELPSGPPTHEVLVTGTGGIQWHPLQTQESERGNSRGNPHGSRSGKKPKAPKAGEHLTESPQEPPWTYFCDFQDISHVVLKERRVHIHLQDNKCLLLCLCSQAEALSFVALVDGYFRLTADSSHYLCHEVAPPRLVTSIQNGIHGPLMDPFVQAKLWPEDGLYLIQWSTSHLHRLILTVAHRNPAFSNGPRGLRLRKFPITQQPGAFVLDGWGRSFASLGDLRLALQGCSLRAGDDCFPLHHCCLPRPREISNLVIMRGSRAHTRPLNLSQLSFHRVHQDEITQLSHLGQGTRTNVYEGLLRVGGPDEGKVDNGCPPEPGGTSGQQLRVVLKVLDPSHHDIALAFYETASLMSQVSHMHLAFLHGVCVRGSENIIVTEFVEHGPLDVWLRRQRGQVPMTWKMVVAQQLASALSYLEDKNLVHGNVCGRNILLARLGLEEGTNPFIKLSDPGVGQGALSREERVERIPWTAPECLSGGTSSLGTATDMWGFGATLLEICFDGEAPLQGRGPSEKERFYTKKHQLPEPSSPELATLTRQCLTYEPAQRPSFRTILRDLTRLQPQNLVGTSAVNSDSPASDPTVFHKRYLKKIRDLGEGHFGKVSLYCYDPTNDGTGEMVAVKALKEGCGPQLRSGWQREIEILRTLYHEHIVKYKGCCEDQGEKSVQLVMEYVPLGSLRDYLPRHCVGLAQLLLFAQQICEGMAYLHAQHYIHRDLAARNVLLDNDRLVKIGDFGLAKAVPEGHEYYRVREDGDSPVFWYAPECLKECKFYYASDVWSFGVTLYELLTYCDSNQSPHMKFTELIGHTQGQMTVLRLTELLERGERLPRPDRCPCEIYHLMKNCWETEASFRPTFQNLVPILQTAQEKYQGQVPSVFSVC
Non-receptor tyrosine-protein kinase TYK2 (Homo sapiens, UniProt P29597), sequence (P29597 whole entry): as the sequence (P29597 whole entry) above

SMILES | IC50 (JAK1/TYK2) [nM] | IC50 [1] [nM] | remaining at 10 min [2] [%] | IC50 [3] [nM] | Papp A→B [4] [×10⁻⁶ cm/s] | other results
CNC(=O)c1cnc(Nc2ccc(F)cn2)cc1Nc1cccc(C#N)c1OC | 34 | 570 |  |  |  | 
CNC(=O)c1cnc(Nc2ccc(F)cn2)cc1Nc1ccc(C(N)=O)cc1OC | 930 | 390 |  |  |  | 
CNC(=O)c1cnc(Nc2cc(C)c(F)cn2)cc1Nc1cccc(-c2nnc(C)o2)c1OC | 12 | 100 | 70 | 570 |  | 
CNC(=O)c1cnc(Nc2cc(C)c(F)cn2)cc1Nc1cccc(C(=O)NCC2CC2)c1OC | 64 | 870 |  |  |  | 
CNC(=O)c1cnc(Nc2cc(C)c(F)cn2)cc1Nc1cccc(-c2ccn(C)n2)c1OC | 9 | 79 | 66 | 430 |  | 
CNC(=O)c1cnc(Nc2cc(C)c(F)cn2)cc1Nc1cccc(-c2nncn2C)c1OC | 16 | 150 | 29 |  |  | 
CNC(=O)c1cnc(Nc2cc(C)c(F)cn2)cc1Nc1cccc(C(N)=O)c1OC | 30 | 62 |  |  | < 1.5 | Papp B→A [5]: 26 ×10⁻⁶ cm/s
CNC(=O)c1ccc(Nc2cc(Nc3ccc(F)cn3)ncc2C(=O)NC)c(OC)c1 | 490 | 520 |  |  | < 1.5 | 
CNC(=O)c1nnc(NC(=O)C2CC2)cc1Nc1cccc(-c2ncn(C)n2)c1OC |  |  |  |  |  | Activity (Mus musculus [6]): Dose-dependent effect; Activity (Mus musculus [7]): Dose-dependent effect; Activity (Mus musculus [8]): Active; Activity (Mus musculus [9]): Active; Activity (Mus musculus [10]): Dose-dependent effect; Activity (Mus musculus [11]): Dose-dependent effect; Activity (Mus musculus [12]): Dose-dependent effect; Activity (Mus musculus [13]): Active; Activity (Mus musculus [14]): Active; Activity (Mus musculus [15]): Dose-dependent effect; Activity (Mus musculus [16]): Dose-dependent effect
CNC(=O)c1cnc(Nc2ccc(F)cn2)cc1Nc1cccc(C(=O)O)c1OC | > 10000 | > 10000 |  |  | < 1.5 | 
CNC(=O)c1nnc(Nc2ccccn2)cc1Nc1ccccc1S(C)(=O)=O |  |  |  |  |  | Ratio IC50 (Homo sapiens [17]): 210; Ratio IC50 (Homo sapiens [18]): 690; Ratio IC50 (Homo sapiens [19]): 270
CNC(=O)c1cnc(Nc2cc(C)c(F)cn2)cc1Nc1cccc(-c2ncnn2C)c1OC | 15 | 87 | 9 | 380 |  | 
CNC(=O)c1cnc(NC(=O)C2CC2)cc1Nc1cccc(-c2ncn(C)n2)c1OC | 14 | 16 | 93 | 330 | 2.3 | 
CNC(=O)c1cnc(Nc2cc(C)c(F)cn2)cc1Nc1cccc(-c2ccnn2C)c1OC | 70 | 300 | 15 |  |  | 
CNC(=O)c1cnc(Nc2ccc(C#N)cn2)cc1Nc1cccc(-c2ncn(C)n2)c1OC | 6 | 15 | 85 | 260 | 1.8 | 
[2H]C([2H])([2H])NC(=O)c1cnc(NC(=O)C2CC2)cc1Nc1cccc(-c2ncn(C)n2)c1OC | 8 | 13 | 89 | 100 | < 1.5 | half-life [20]: > 2 h
